Screening data as filed in PubChem.
RAM inhibit: inhibitors of the yeast RAM network | S. cerevisiae dse1pr::URA3 reporter, 5-FOA growth OD615, 2 d; analog-sensitive cbk1-as2 kinase mutant strain | inhibition, % at 50 µM | hit rate 1.8% among 190,000 | AID 868;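 active = inhibition above a set limit, 3 SD over mean compound inhibition, cut at about 8.4% in these data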;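 note: 0% = DMSO-only wells with no growth and 100% = 10 µM 1-NA-PP1 full growth; inhibition rescues growth on 5-FOA so higher OD means more RAM inhibition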
Yeast growth inh: yeast BB579 growth reduction in restrictive medium; hit rate 0.51% among 140,000; inhibition, % at 10 µM; S. cerevisiae BB579 growth, OD615, 48 h; AID 804;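 active = inhibition above a set limit, 3 SD over the mean compound inhibition, cut at about 44% in these data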
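Assay system: S. cerevisiae DeaD strain BB579 yeast. Medium: CSMM-D restrictive synthetic medium containing dextrose (glucose). Times: 4 h cell preincubation, 48 h compound exposure, 30 °C humidified. Signal: OD615 turbidity measurement. Benchmarks: positive control amphotericin B 10 µg/mL.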
Measles CPE: protection of cells from measles virus. hit rate 1.5% among 140,000. Measles virus-infected cells, CPE protection, absorbance. protection (pct of control), % at 4 µM; in the data active = protection mostly above about 24%, no sharp cut-off; inactive = mostly below about 26%
Yeast life ext: yeast lifespan extension. S. cerevisiae growth with nicotinamide, OD615; deaD strain in restrictive glucose medium. inhibition of the nicotinamide effect, % at 10 µM. hit rate 0.68% among 130,000. AID 775;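 active = inhibition above a set limit, placed 3 SD over the median of all compounds, cut at about 26% in these data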;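 note: 0% = nicotinamide-treated wells and 100% = cells grown without nicotinamide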
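System: Modified budding yeast, DeaD strain | Buffer or medium: Restrictive glucose medium | Also added: 1.5 mM nicotinamide | Doses: 10 µM single point, 0.25% DMSO | Schedule: 48 h compound exposure at 30 °C, humidified | Detection: Absorbance at 615 nm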
Numbers without * were called inactive; . = not tested or not shown. Only some compounds are listed: those with a hit (about 3.6% of all), similar ones and a draw of the others.

SMILES	RAM inhibit	Yeast growth inh	Measles CPE	Yeast life ext
O=C(CCSc1ccc(Cl)cc1)c1cccs1	2	-5	35*	-7
CCOC(=O)c1c(-c2ccc(C)o2)csc1NC(=O)CSc1nnnn1-c1ccccc1	8.6*	-57	6	3
CC1CCCCN1S(=O)(=O)c1coc(C(N)=O)c1 (configuration not stated)	4	45*	19	-10
COc1ccc(N2CCN(S(=O)(=O)c3ccc(OC)cc3)CC2)cc1	4	2	5	.
Cc1cc(C(C)(C)C)oc1C(=O)N(CC(=O)NC1CCCC1)Cc1ccccc1	3	-31	12	5
COc1ccc(/C=C/C(=O)CC(O)(c2ccccc2)C(F)(F)F)cc1 (configuration not stated)	2	-21	4	.
CC1(C)NC(=O)N(CC(O)COc2ccccc2C(=O)N2CCCCC2)C1=O (configuration not stated)	0	5	44*	-13
COc1ccc(N(C)S(=O)(=O)c2cccc(C(=O)NC3CCCC3)c2)cc1	0	.	.	.
CCOC(=O)c1c(-c2ccccc2)csc1NC(=O)CSc1nnc(C)s1	5	-9	22	7
CC(=O)N(C)c1ccc(NC(=O)c2ccc([N+](=O)[O-])cc2Cl)cc1	1	-2	18	-2
C(#CCN1CCC(Cc2ccccc2)CC1)COCCOCc1ccccc1	0	4	25	-5
CC1(C)CC(=O)C2=C(C1)OC1=C(C(=O)CC(C)(C)C1)C2c1ccc(O)c([N+](=O)[O-])c1	4	.	.	.
CCC(CO)NS(=O)(=O)c1cc(-c2nn(C)c(=O)c3ccccc23)ccc1C (configuration not stated)	0	.	.	.
CCSCc1nnc(SCC(=O)Nc2ccc(OC)cc2)n1C	-1	.	.	.
O=[N+]([O-])c1ccc(O)c(/C=N/Nc2ccccn2)c1	-1	99*	4	-9
CCOc1ccc(C(=O)Nc2ccc(NC(=O)c3cccs3)cc2)cc1[N+](=O)[O-]	10*	-22	7	1
COc1ccc(NS(=O)(=O)c2cc(NC(=O)/C=C/c3ccccc3OC)ccc2N2CCCCC2)cc1	11*	-63	7	9
COc1ccc(C(=O)Nc2ccc(OCc3ccccc3)cc2)cc1[N+](=O)[O-]	1	9	5	60*
COC(=O)c1ccccc1NC(=O)c1ccc(COc2ccccc2)o1	9.6*	-29	15	-13
COc1ccc(-n2nnnc2SCC(=O)c2cc3ccccc3o2)cc1	8.5*	-42	3	-16
O=C(ON=C1CCN(S(=O)(=O)c2ccccc2)CC1)c1ccccc1	0	-40	6	-20
Cc1cc(C)c2nc(-c3ccccn3)cc(C(=O)NCCc3ccc(S(N)(=O)=O)cc3)c2c1	10.4*	.	.	.
CCN(CC)c1ccc(NC(=O)/C=C/c2cc(Br)ccc2OC)cc1	1	-47	7	-9
COc1ccc(OCC(=O)NNC(=O)c2cccc(S(=O)(=O)N(C)C)c2)cc1	0	-26	13	31*
Cn1c(SCC(=O)Nc2ncc(C(F)(F)F)cc2Cl)nnc1-c1ccc(Cl)cc1	2	-38	7	3
SMILES	RAM inhibit	Yeast growth inh	Measles CPE	Yeast life ext
Cc1ccc2nc(/C(C#N)=C/c3cn[nH]c3-c3ccc(F)cc3)[nH]c2c1	10*	-32	2	-11
COc1cccc(-c2ccc(-c3noc(-c4ccccc4F)n3)c(OC)n2)c1	11*	-38	4	-8
CNC(=O)NC(=O)CSc1nc2cc(C(=O)OC)ccc2c(=O)n1-c1ccccc1	1	-25	11	-8
CC(C)(C)c1ccc(C2CC2C(=O)N/N=C\c2cc3ccccc3nc2Cl)cc1 (configuration not stated)	1	-18	51*	-12
COc1cc(NC(=O)CSc2nnnn2-c2ccccc2)cc(OC)c1OC	5	-32	104*	10
COc1ccc(Nc2nc(N/N=C/c3ccc(N(C)C)cc3)nc(C)c2[N+](=O)[O-])cc1	10.0*	-54	9	5
O=[N+]([O-])c1cc(/C=N/Nc2nc3ccccc3[nH]2)c(O)cc1O	2	-15	1	-3
CCOC(=O)c1sc(=S)n(-c2ccccc2OC)c1N	1	4	14	-11
O=C(ONC1=NCCCCC1)c1ccc(Cl)cc1	-1	98*	3	-20
CC1(C)CC(=NOC(=O)c2ccccc2)CC(C)(C)N1O	0	74*	26	-6
c1ccc(-n2nnnc2CN2CCOCC2)cc1	1	-2	5	-4
O=Cc1ccc(Oc2cnccn2)cc1	0	.	.	.
Cc1ccc(Nc2c([N+](=O)[O-])c(=O)n(C)c3ccccc23)cc1C	0	-64	12	-1
O=C(ONC1=NCCCCC1)c1c(F)cccc1F	-1	14	1	-6
COc1ccc(CNC(=O)C2CC(c3ccccc3[N+](=O)[O-])=NO2)cc1 (configuration not stated)	0	-8	36*	-24
COc1ccc2cc(C(=O)N3CCCCCC3)sc(=O)c2c1OC	0	4	8	-4
Nc1nc(CN2CCN(c3cccc(Cl)c3)CC2)nc(N2CCCc3ccccc32)n1	1	-46	11	-1
CNc1cc(N2CCN(S(=O)(=O)N(C)C)CC2)ccc1[N+](=O)[O-]	0	.	.	.
Cc1cccc(C)c1N1CCN(S(=O)(=O)c2ccc(F)cc2)CC1	9.2*	-57	11	-1
O=[N+]([O-])c1cccc(N/N=C/c2cc([N+](=O)[O-])ccc2O)c1	2	.	.	.
CC1=C/C(=N\OS(=O)(=O)c2ccccc2)C(C)=CC1=O	-1	100*	12	-19
CCC(C)(C)C(=O)Nc1ncc(S(=O)(=O)c2ccc([N+](=O)[O-])cc2)s1	1	-29	53*	-5
Cc1ccc(-n2nnnc2/C=C\Nc2cc(C)on2)cc1	3	-17	2	-4
Cn1cc(C(=O)C(F)(F)F)c2ccccc21	2	-36	53*	-22
COc1ccc(Nc2nc(NN)nc(C)c2[N+](=O)[O-])cc1	2	.	.	.
SMILES	RAM inhibit	Yeast growth inh	Measles CPE	Yeast life ext
CCCc1nc(Nc2nc3ccccc3o2)nc(C)c1C(=O)OCC	11*	-58	6	-4
O=C(COC(=O)CCC(NC(=O)OCc1ccccc1)C(=O)OCC(=O)Nc1ccccc1)Nc1ccccc1 (configuration not stated)	10*	-8	2	-1
O=[N+]([O-])c1cc(/C=N/O)ccc1Sc1ccccc1	-1	79*	7	-10
O=c1[nH]c2ccccc2nc1Cc1ccccc1	1	-72	17	43*
COc1ccc(NC(C)=O)cc1NC(=O)c1ccc2ccccc2c1	2	.	.	.
CC1CC(c2ccccc2)n2nc(N3C(=O)c4ccccc4C3=O)nc2N1 (configuration not stated)	3	-10	27*	-5
CC1(C)NC(=O)N(CC(O)COc2cc3ccccc3cc2C(=O)N2CCCCC2)C1=O (configuration not stated)	0	18	2	-14
